# Screens deposited in PubChem by Broad Institute.
# FGF22 binding: binders of human FGF22 protein, primary screen, FGF22 synaptogenesis inhibitor project, biophysical, thermal shift, single point; 340,000 tested, 1.5% active; Fibroblast growth factor 22 (Homo sapiens), Q9HCT0; recombinant FGF22 thermal shift, SYPRO orange fluorescence; percent of sucrose octasulfate shift, DMSO zero; activity (Tm shift, normalised), % at 9.99 µM;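 active = mean Tm shift, scaled 0 neutral to 100 positive control, at about 1.3% or above, every replicate too, limit read from the data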
# Target sequence (Q9HCT0 whole entry, looked up): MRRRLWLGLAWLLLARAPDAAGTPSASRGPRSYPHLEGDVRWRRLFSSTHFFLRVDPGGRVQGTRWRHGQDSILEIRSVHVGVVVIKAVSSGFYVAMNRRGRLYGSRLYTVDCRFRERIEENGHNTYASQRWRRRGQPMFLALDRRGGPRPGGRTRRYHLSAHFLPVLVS
# rRNA inh HTS: reduced GFP signal of wild-type E. coli, primary screen, bacterial rRNA inhibitor project, GFP/RFP fluorescence, OD600, single point. GFP signal change (wild-type ribosome), % (concentration not given with the values). E. coli WT GFP vs humanized-ribosome RFP mutants, 24 h; stronger effect = lower value; DMSO median 0, no signal -100. AID 720706, 2013. 350,000 tested, 1.6% active;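 active = significant combined selectivity score with lowered wild-type GFP, culture density cut under 30%, mutant RFP and density less affected; inactive = any of these conditions unmet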
# E-selectin induc: E-selectin induction in HUVECs, primary screen, imaging, HUVEC, immunofluorescence imaging, single point; P16581; normalized: neutral wells 0, TNF-alpha wells 100; activation, % at 7.58 µM; 260,000 tested, 0.37% active;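 active = mean E-selectin-positive cell signal at least 10% of the positive control, reached in at least 60% of replicates, without over 20% cell loss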
#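 System: HUVEC, human umbilical vein endothelial cells; quantity: 3,000 cells/well; buffer or medium: EGM-2 medium, gelatin-coated wells; dosing: single-point compound dose; detection: immunofluorescence imaging; evaluation: % PE-positive cells; benchmarks: TNF-alpha, DMSO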
# SIRT5 block: SIRT5 desuccinylase inhibitors, primary screen, biochemical, fluorescence imaging, single point, set 5; 330,000 tested, 1.1% active; inhibition, % at 15 µM; Purified SirT5, succinyl-peptide AMC, trypsin-coupled fluorescence; AID 652115, 2013; in the data active = inhibition above about 15%
# FN deposit inh: inhibitors of fibronectin matrix deposition, primary screen, AH1F cells, Alexa488-fibronectin fluorescence, plate reader. 350,000 tested, 0.086% active. AH1F fibroblasts, overnight. AID 743247, 2014. inhibition, % at 12.6 µM;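 active = mean inhibition across replicates of 30% or more, regardless of how many single replicates reach that level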;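 also: positive control wells lacked labelled fibronectin entirely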
#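 Schedule: 1 h cell adhesion before compound, then overnight fibronectin incubation; test system: AH1F fibroblast monolayer depositing Alexa488-labelled fibronectin into matrix; quantity: 10000 AH1F cells per well; probe or stimulus: fluorescent fibronectin at 24 nM final; signal: fluorescence, ex 485 nm, em 525 nm; evaluation: percent inhibition as loss of matrix-bound fibronectin fluorescence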
# C2C12 statin: suppressors of statin myotoxicity in C2C12 myotubes, primary screen, cell-based, single point, plate reader; C2C12 myotubes + simvastatin, ATP luminescence, 48 h; scaled: DMSO 0, geranylgeraniol control 100; AID 602340, 2012; rescue of ATP level, % at 7.49 µM; 330,000 tested, 0.78% active;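 active = mean ATP rescue above about 67%, or every replicate alone reaching that limit, limit read from the data, passing the limit was not always enough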;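 also: myotubes were challenged with 10 µM simvastatin during compound exposure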
# Active calls of the source: *; x = not tested or not shown. Compounds with a hit are over-represented: about 4% of the library has one in this group of screens.
SMILES,FGF22 binding,rRNA inh HTS,E-selectin induc,SIRT5 block,FN deposit inh,C2C12 statin
Cc1cc(C)c2nc(NC(=O)c3ccc4c(=O)n5c(nc4c3)CCCCC5)sc2c1,0,-2,35*,-3,1,x
COc1ccc2c3c([nH]c2c1)[C@H](CO)N(C(=O)c1ccccn1)CC31CCN(C(=O)C2CCCC2)CC1,0,-3,0,1,-10,x
Cc1ccc(NC(=O)c2ccc(CSc3ccccn3)cc2)cc1,x,x,x,x,x,-65
O=C(C1CCC1)N1CC2(C1)[C@H](c1ccccc1)[C@@H](CO)N2CC1CCCC1,x,0,0,-3,x,x
CN(C)CCCN(C(=O)c1ccc(S(=O)(=O)N2CCc3ccccc3C2)cc1)c1nc2c(F)cccc2s1,x,-47*,x,1,13,3
Cc1cc2c(sc3c(C)ccc(C)c32)c(C)n1,0,-35*,1,-1,5,x
C[C@H](CO)N1C[C@H](C)[C@@H](CN(C)S(=O)(=O)c2cccs2)Oc2c(NC(=O)CCCN(C)C)cccc2C1=O,x,0,x,x,x,x
CC(C)CC#Cc1ccc2c(c1)O[C@@H](CN(C)C(=O)NC1CCCC1)[C@H](C)CN([C@H](C)CO)S2(=O)=O,0,-4,0,25*,7,x
O=[N+]([O-])c1cc(C(F)(F)F)cc([N+](=O)[O-])c1NCCNC(=S)Nc1cccc(F)c1,0,-25*,5,-1,-8,12
Cc1onc(-c2ccccc2)c1C(=O)N/N=C/c1c[nH]c2ccccc12,0,-27,x,0,-6,16
CNC[C@@H]1Oc2c(NC(=O)Nc3ccc4c(c3)OCO4)cccc2C(=O)N([C@H](C)CO)C[C@@H]1C,x,3,0,x,6,26
CC(=O)N(Cc1ccc(F)cc1)C1=C(NCCc2ccccc2)C(=O)c2ccccc2C1=O,x,x,x,x,42*,-130
CO[C@@H]1CN(C)C(=O)c2cc(NC(=O)NC(C)C)ccc2OC[C@H](C)N(CC2CC2)C[C@@H]1C,0,-1,0,-4,1,9
COc1ccc(S(=O)(=O)N2CCOC2CNC(=O)C(=O)NCCc2c[nH]c3ccccc23)cc1 (centres undefined),0,-1,x,5,-2,18
O=C(c1ccc(Cl)cc1)N1CCc2c([nH]c3ccccc23)C1C(F)(F)F (centres undefined),0,-21*,x,3,-3,x
Cc1occc1-c1nnc(SCC(=O)c2ccc(Cl)cc2)n1CC1CCCO1 (centres undefined),x,3,x,2,-3,137*
C[C@H](CO)N1C[C@H](C)[C@H](CN(C)C(=O)Nc2ccc3c(c2)OCO3)Oc2c(NS(=O)(=O)c3ccc(Cl)cc3)cccc2C1=O,-1,-12,50*,8,2,-42
CN(/N=C/Cc1nnnn1-c1ccc(Cl)cc1)c1ccccc1,0,-22*,x,-1,2,x
Cc1noc(C)c1NC(=O)N(C)C[C@@H]1OCc2ccccc2-c2c(n(C)c3ccccc23)C(=O)N([C@@H](C)CO)C[C@@H]1C,0,-1,1,2,-2,35
C[C@H](CO)N1C[C@H](C)[C@@H](CN(C)Cc2ccc(-c3ccccc3)cc2)Oc2c(NC(=O)NC3CCCCC3)cccc2C1=O,-1,3,x,3,-17,-28
C[C@@H]1CN([C@H](C)CO)C(=O)CCCn2nncc2CO[C@@H]1CN(C)C(=O)Nc1ccc(-c2cccs2)cc1,0,-2,0,5,7,-18
COc1ccccc1Cn1c(=S)[nH]c2ccc(Br)cc2c1=O,0,3,0,-1,2,-4
N#Cc1c(-c2ccco2)ccn(Cc2ccc(F)cc2)c1=O,0,-6,0,0,3,4
O=C(NCCN1CCCCC1)Nc1ccc(Br)cc1,0,-32*,x,x,-4,-38
